Compound activity: PubChem, Broad Institute
An excerpt weighted towards active compounds, which were near 1.9% of everything screened.
FN deposit inh – inhibitors of fibronectin matrix deposition, primary screen, AH1F cells, Alexa488-fibronectin fluorescence, plate reader. inhibition, % at 12.6 µM. 350,000 tested, 0.086% active. AID 743247, 2014. AH1F fibroblasts, overnight;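 active = mean inhibition across replicates of 30% or more, regardless of how many single replicates reach that level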
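Test system: AH1F fibroblast monolayer depositing Alexa488-labelled fibronectin into matrix. Input: 10000 cells per well. Technique: fluorescence, ex 485 nm, em 525 nm. Buffer or medium: DMEM plus 2% serum, read in PBS. Timing: 1 h cell adhesion before compound, then overnight fibronectin incubation. Compound: single dose, pinned. Read-out basis: inhibition from reduced deposited-fibronectin fluorescence.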
F508del corr – F508del CFTR correction, initial screen, CFBE line, single point. CFBE cells, YFP halide quenching; stimulated with forskolin plus potentiator P3; % fluorescence drop versus neutral controls. activity (quench increase), % at 7.58 µM. 350,000 tested, 0.36% active. AID 720511, 2013;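 active = mean added fluorescence quench of at least 8% versus neutral control, with both replicates also reaching 8%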;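 also: cells transiently co-express mutant CFTR-F508del with the halide-sensitive YFP; corrector assay measuring rescue of mutant channel to the surface after 24 h compound exposure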
DENV2 CPE – inhibitors of DENV2 cytopathic effect, primary screen, cell-based, plate reader, single concentration; CPE inhibition, % at 9.99 µM; 350,000 tested, 1.7% active; DENV2-infected cells, cytopathic effect rescue; in the data active = CPE inhibition above about 20%, passing the limit was not always enough; tested in BHK-21 cells
Cneo AK release – Cryptococcus neoformans cell lysis inducers, primary screen, AK release luminescence, single concentration; 360,000 tested, 0.2% active; C. neoformans lysis, adenylate kinase release luminescence, 4 h; normalised: neutral wells 0, clomiphene wells 100; lysis activity, % at 15 µM; AID 651654, 2012;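 active = mean lysis activity across replicates of at least 80%, whatever share of replicates individually reach that level; inactive = mean lysis activity below 80%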
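Material: C. neoformans cells | Amount: Yeast cell density of 5 × 10^6 cells/mL | Medium: Fresh YPD growth medium | Dosing: Single dose | Times: Static 4 h at 37 °C with compound, 1 h detection | Detection: AK luminescence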
Xi reactivation – activators of inactive X chromosome reactivation, primary screen, imaging, XiGFP fibroblasts, GFP high-content imaging, set 2; activation, % at 7.58 µM; 360,000 tested, 0.055% active; AID 743238, 2013; XiGFP mouse fibroblasts, % GFP-positive cells imaging, 3 d; cells co-treated with 5-aza-dC sensitizer; scaled so ellipticine positive control = 100%;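 active = mean normalized replicate activation at least 10% and every replicate at or above 10%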
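Material: SV40-immortalized XiGFP fibroblast cells, line 68-5-11 | Buffer or medium: DMEM containing 5-aza-dC | Dosing: One concentration, pinned | Times: 3 d treatment, 15 min room-temperature fixation | Controls: Ellipticine 6 µM positive control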
PGC1a acetyl inh – inhibitors of PGC1a acetylation signal, primary screen, cell-based, U2OS, AlphaScreen, inhibitor mode; AlphaScreen anti-acetyl-lysine; with virally co-expressed GCN5 acetyltransferase; inhibition, % at 15.6 µM; 350,000 tested, 0.17% active;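 active = every replicate shows inhibition of at least 40%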
Each line names hits and unclear results; the compound was inactive in the other large screens; ! = not confirmed by another sample.

C[C@@H]1CCCCO[C@@H](CN(C)C(=O)C2CCCCC2)[C@H](C)CN([C@@H](C)CO)C(=O)c2cc(NC(=O)Nc3ccc4c(c3)OCO4)ccc2O1	none (no result: FN deposit inh)
O=C(c1cc(C2CC2)on1)N1CCN(C(c2ccccc2)c2ccccc2)CC1	DENV2 CPE 40.0
COc1ccc(S(=O)(=O)Nc2ccc3c(c2)CC(=O)N([C@H](C)CO)C[C@H](C)[C@H](CN(C)Cc2ccc(Cl)c(Cl)c2)O3)cc1	DENV2 CPE inconclusive (no result: FN deposit inh)
CN(CC(=O)Nc1ccc(Cl)c(Cl)c1)CC(=O)Nc1ccc2c(c1)OCO2	Xi reactivation 120
O=S(=O)(Nc1ccc(F)cc1Cl)c1ccc(-c2cnc(C3CC3)o2)cc1	F508del corr 14
C[C@@H]1CCCCO[C@H](CN(C)C(=O)Nc2ccccc2)[C@@H](C)CN([C@H](C)CO)C(=O)c2cc(NS(=O)(=O)c3cn(C)cn3)ccc2O1	DENV2 CPE 45!
C[C@@H]1CN([C@H](C)CO)C(=O)c2cc(NC(=O)Cc3ccccc3)ccc2O[C@@H]1CN(C)C(=O)Nc1cccc2ccccc12	none (no result: FN deposit inh)
COc1ccc(Nc2ccc(S(=O)(=O)N3CCCCC3)cc2[N+](=O)[O-])cc1Cl	DENV2 CPE 41
COc1ccc(S(=O)(=O)Nc2ccc3c(c2)C(=O)N([C@H](C)CO)C[C@@H](C)[C@@H](CN(C)Cc2ccc(Cl)c(Cl)c2)O3)cc1	F508del corr 13 (no result: FN deposit inh)
CCOC(=O)C1=C[C@@H](c2ccccc2)N(S(=O)(=O)c2ccc(C)cc2)[C@H]1c1cccc(Cl)c1	DENV2 CPE 30
CNC[C@@H]1Oc2ccc(NC(=O)Nc3ccc(OC)cc3)cc2CC(=O)N([C@@H](C)CO)C[C@@H]1C	none (no result: FN deposit inh, DENV2 CPE)
Nc1ncccc1C(=O)OCC(=O)N1CCN(S(=O)(=O)c2ccc(Cl)cc2)CC1	DENV2 CPE 45 (no result: FN deposit inh)
COc1cccc(N2CCN(C(=O)c3ccc(CS(=O)Cc4ccc(C)cc4)o3)CC2)c1 (configuration not stated)	none
COc1ccc(NC(=O)Nc2ccc3c(c2)C(=O)N([C@H](C)CO)C[C@@H](C)[C@H](CN(C)CC2CCCCC2)O3)cc1	none (no result: FN deposit inh)
COc1ccc(CN(C)C[C@@H]2Oc3ccc(NC(=O)Nc4ccc(C(F)(F)F)cc4)cc3C(=O)N([C@H](C)CO)C[C@@H]2C)cc1	DENV2 CPE 28.6
O=C(Nc1ccccc1F)N[C@@H]1CC[C@@H](CCNS(=O)(=O)c2ccc(Cl)cc2)O[C@@H]1CO	none (no result: FN deposit inh)
CCCC(=O)Nc1ccc2c(c1)OC[C@@H](C)N(C(=O)c1ccccn1)C[C@@H](C)[C@@H](OC)CN(C)C2=O	DENV2 CPE 21
CO[C@H]1CN(C)C(=O)c2cc(NC(=O)C3CCC3)ccc2OC[C@H](C)N(C)C[C@@H]1C	DENV2 CPE 73
CCCNC(=O)N(C)C[C@@H]1Oc2cc(-c3cccnc3)ccc2S(=O)(=O)N([C@@H](C)CO)C[C@H]1C	none (no result: FN deposit inh)
CC(=O)N(C)C[C@@H]1Oc2ncc(-c3cccc(F)c3)cc2C(=O)N([C@@H](C)CO)C[C@@H]1C	none
CC(=O)N1CCc2c(sc(NC(=O)C3CC3)c2-c2nc3ccccc3s2)C1	DENV2 CPE inconclusive
CNc1nc(Oc2cccc(NC(C)=O)c2)c2sccc2n1	DENV2 CPE 53
C[C@@H]1CN([C@H](C)CO)C(=O)c2cc(Br)cnc2O[C@@H]1CN(C)C(=O)c1ccccc1	DENV2 CPE 65.1!
C[C@@H]1CN([C@@H](C)CO)C(=O)c2cc(NS(=O)(=O)c3ccc(F)cc3)ccc2O[C@@H]1CN(C)S(=O)(=O)c1cccs1	DENV2 CPE 28
O=C(C[C@H]1CC[C@@H](NC(=O)C2CCC2)[C@H](CO)O1)NCCCN1CCOCC1	none
Cc1ccc(NC2CCCN(C(=O)c3ccoc3C)C2)cc1C (configuration not stated)	DENV2 CPE 28.0 (no result: FN deposit inh)
COc1cc(O)c(C(C)=O)c2c1C=CC(C)(C)O2	DENV2 CPE 26.7 (no result: FN deposit inh, Xi reactivation)
COc1ccc(C(=O)NC(=S)N(C)C2CCCCC2)cc1Br	DENV2 CPE 59 (no result: FN deposit inh)
O=C(O)c1ccccc1C(=O)NCc1c(Cl)cccc1Sc1ccc(Cl)cc1	DENV2 CPE 26.2
COc1ccc(S(=O)(=O)N2CCCCC2c2cc(C(=O)Nc3ccccc3)no2)cc1 (configuration not stated)	DENV2 CPE 32.9
COc1c(OC2OC(C(=O)O)C(O)C(O)C2O)cc(O)c2c(=O)cc(-c3ccccc3)oc12 (configuration not stated)	DENV2 CPE 25
COc1ccc(S(=O)(=O)N(C)C[C@H]2OCCCC[C@H](C)Oc3ccc(NS(=O)(=O)c4cccs4)cc3C(=O)N([C@@H](C)CO)C[C@H]2C)cc1	none (no result: FN deposit inh)
CC/C=C/C(=O)N1CC2(CC(c3cccc(NC(=O)COc4ccc(Cl)cc4)c3)=NO2)C[C@H]1C(N)=O (some centres not stated)	DENV2 CPE 22 (no result: PGC1a acetyl inh)
COCC(=O)N1CC2(CN(C(=O)NC(C)C)C2)c2c(n(C)c3cc(OC)ccc23)[C@@H]1CO	DENV2 CPE 26 (no result: FN deposit inh, Cneo AK release)
CN1C(=O)c2cc(NS(=O)(=O)c3cccc(F)c3)ccc2OC[C@H]2O[C@@H](CC(=O)N3CCc4ccccc4C3)CC[C@H]21	none (no result: DENV2 CPE)
CCCNC(=O)Nc1ccc2c(c1)OC[C@@H](C)N(C)C[C@@H](C)[C@H](OC)CN(C)C2=O	none (no result: F508del corr, PGC1a acetyl inh)
COc1ccc2sc(-c3ccc(N(C)C)cc3)c(C#CCCO)c2c1	DENV2 CPE 26
C[C@H](CO)N1C[C@H](C)[C@H](CN(C)C(=O)Nc2ccc3c(c2)OCO3)Oc2ccc(NC(=O)Cn3cnnn3)cc2CC1=O	DENV2 CPE 42 (no result: FN deposit inh)
CO[C@H](CN(C)S(=O)(=O)c1ccc(C)cc1)[C@@H](C)CN(C(=O)Nc1ccccc1F)[C@H](C)CO	DENV2 CPE 30
COCC(=O)N1CC2(CCN(Cc3ccccc3)CC2)c2c([nH]c3cc(OC)ccc23)[C@H]1CO	F508del corr 13 (no result: Cneo AK release)
O=C(C[C@@H]1CC[C@@H]2[C@H](COC[C@@H](O)CN2C(=O)Nc2ccccc2)O1)NC1Cc2ccccc2C1	none
O=C(C[C@H]1C=C[C@H](NC(=O)CC2CC2)[C@H](CO)O1)NCc1ccc(-c2ccccc2)cc1	none
CCOC(=O)C1=CC[C@H]2c3c(c4ccc(OC)cc4n3C)C(=O)C1N2S(=O)(=O)c1ccc(C)cc1	DENV2 CPE 31.1
CNC[C@H]1Oc2cc(C#Cc3ccc(OC)cc3)ccc2S(=O)(=O)N([C@@H](C)CO)C[C@@H]1C	DENV2 CPE 33.3
CCCNC(=O)C[C@@H]1CC[C@H]2[C@@H](COC[C@@H](O)CN2C(=O)Nc2c(C)noc2C)O1	none
O=C(NCc1ccccc1)[C@H]1CCCN1C(=O)[C@H]1CCCN1C(=O)c1ccccc1	none (no result: Cneo AK release, PGC1a acetyl inh)
CC=Cc1ccc2n(c1=O)C[C@@H]1[C@@H](CO)[C@H](C(=O)NCCC)[C@H]2N1S(=O)(=O)c1cn(C)cn1 (mixture of isomers)	none (no result: FN deposit inh, DENV2 CPE, Cneo AK release)
